These results are taken from the EternaBench riboswitch data.

The test system of this data set is MS2 coat protein. Nature of the data set: apparent Kd, MS2 coat protein; higher = weaker binding; RNA-MaP array; FMN 200 µM where present. The essentials:
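In 100 mM Tris-HCl pH 7.5, 80 mM KCl, 4 mM MgCl2, BSA, DTT, yeast tRNA and Tween-20, SNAP-549-labelled MS2 coat protein was titrated from 0.7 or 1.5 nM, doubling to 3 µM, over designs transcribed by stalled E. coli RNA polymerase on Illumina sequencing-chip clusters. This was done first without ligand, then with ligand held constant. After green signal was normalised to red-channel RNA signal and control-cluster median Fmax, the apparent Kd was taken as the median of filtered per-cluster binding-curve fits.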

Setting [1] is: designed as: OFF switch for flavin mononucleotide, no ligand.
Where [2] appears, read: ligand present: flavin mononucleotide, designed as: OFF switch for flavin mononucleotide.
Where [3] appears, read: designed as: ON switch for flavin mononucleotide, no ligand.
[4] abbreviates: ligand present: flavin mononucleotide, designed as: ON switch for flavin mononucleotide.

The apparent Kd is a dissociation constant that holds for the conditions of the assay. For the sequence “GGUCAUCAAGUCAGGAUAUCGUCUGGUCGGUCUGGCGAGAAGGGACAUGAGGAUCACCCAUGUCGUCUCAUCAG”, the “apparent Kd” value runs as follows: under setting [1], 15.2 nM; under setting [2], 17.7 nM.

Take “GGUUCCAUCGCAGGAUAUGCUAUCCUUUGGGUAGCAGAAGGGUGAUAACAUGAGGAUCACCCAUGUGGAACCGGGCGUGAGCCC”: the “apparent Kd” value by setting is: under setting [3], 177 nM; under setting [4], 1050 nM.

For the sequence “UGUGUCUGUAGAGGAUAUCCGGGCGUUCGGCUAGGAGAAGGCUGCAACACAUGAGGAUCACCCAUGUAGGUUGUGUCUCCCUAC”, the “apparent Kd” value by setting is: under setting [1], 9.9 nM; under setting [2], 29.7 nM.

In the case of “GACUCGAAUGUAGGAUAUGCUGAGGAUAACUCAGCAGAAGGACAUGAGGAUCACCCAUGUCAAUGAGUGAAUAAUAAACGAGUC”, the “apparent Kd” value turned out to be 29 nM under setting [1] and 245 nM under setting [2].

Take “GGAAAUCAUGUAGGAUAUGCAUGGCGAAGCUACGCAGAAGGACAUGAGGAUCACCCAUGUUAAAGCUACCGAGUUCGGUGGCAA”: the “apparent Kd” value was 180 nM under setting [1] and 148 nM under setting [2].

Consider “CCGGAAACGGGUAGCCUGACAUGAGGAUCACCCAUGUGAACCGAGGAUAUGGAUCCUAAUUGGAUCCAGAAGGUGGCAGGCUAC”, for which the “apparent Kd” value runs as follows: under setting [3], 681 nM; under setting [4], 245 nM.

As to “CUAUACAUAUCAGGAUAUCAUCGCGUGGAUUAACCCUGUGAUUACAUGAGGAUCACCCAUGUGCUUGAGAAGGGAUUACUAUUU”, the “apparent Kd” value by setting is: under setting [1], 33.7 nM; under setting [2], 152 nM.

On to “AAAUUUAACGAAGGAUAUGGAUACAUGAGGAUCACCCAUGUAUAUUUUGUGAUCUUGUUUAAGAUCCAGAAGGUCGUAUACAUA”, for which the “apparent Kd” value under setting [1] stood at 24 nM and the “apparent Kd” value under setting [2] is 56.1 nM.

On to “GGAUAGGACAGAGGAUAUCCGUGCUAGAGAUACUAGCAAAAUUUCCUCACAUGAGGAUCACCCAUGUAGAAGGCUGUCCUAUCG”, for which the “apparent Kd” value is, setting by setting: under setting [1], 5.98 nM; under setting [2], 11.7 nM.

For the sequence “UAUAUAUAGGCAGGAUAUACAUGAAUAUAUAUAAUGUAGUAUGAUGUAACAUGAGGAUCACCCAUGUAGAAGGGCCAAUAUAUA”, the “apparent Kd” value is, setting by setting: under setting [1], 36.8 nM; under setting [2], 95.2 nM.

For “AUUUCGUCAGGAUAUCCUAGUAAUUGUUUCAUAUUUACAAAGGAGAAGGGACAUGAGGAUCACCCAUGUUUGUC”, the “apparent Kd” value stood at 24.7 nM under setting [1] and 23.1 nM under setting [2].

With “UAUAACUUACAGAAGGGUAUUGUGGUGCAUUAUUAGUAGGAAAUACUAUACAGGAUAUGUAAUACAUGAGGAUCACCCAUGUUC”, the “apparent Kd” value under setting [3] was found to be 22.3 nM and the “apparent Kd” value under setting [4] came to 14.9 nM.

For “GGAGCAACAUGAGGAUCACCCAUGUAGGAUAUCGCUAUUGUAAUCAUGAAACAUGAUUACAAUAGCGAGAAGGACAUAUGCUAA”, the “apparent Kd” value reads like this: under setting [1], 10.6 nM; under setting [2], 12.5 nM.

As for “GUAGAACAUGAGGAUCACCCAUGUGAAGACGCAUGAGGAUAUGUCCGUACCUAGCAUACGAUAGAAGGCAUGGUAC”, the “apparent Kd” value under setting [3] turned out to be 69.2 nM and the “apparent Kd” value under setting [4] was 88.2 nM.

Consider “AGCUGGAGAGGAUAUACGUGAGUGAUAAAAGUCUGAUAACUACAUGAGGAUCACCCAUGUAGAAGGCUCUGGCA”, for which the “apparent Kd” value is, setting by setting: under setting [1], 66.2 nM; under setting [2], 19.4 nM.

For “AUAUGUGUCGAGAAGGGCUCACGUAACGGAACAGCAGGAUAUCGACAUGAGGAUCACCCAUGUCGGAACGAACGGAUCUUUACU”, the “apparent Kd” value under setting [1] stood at 7.22 nM and the “apparent Kd” value under setting [2] was 8.53 nM.

In the case of “CCAUAACUGUGAGGAUAUUGUUGCGUUUAGUGACGAGAAGGCAUUCAUGUGAUAUAUACAUACAUGAGGAUCACCCAUGUUGUA”, the “apparent Kd” value is, setting by setting: under setting [3], 31 nM; under setting [4], 25.5 nM.

As for “GAGUGACAUGAGGAUCACCCAUGUGAGGAUAUCGGACGGACCUUGUUAGCUUCCGCCGCGAGAAGGCACAUCGG”, the “apparent Kd” value is 208 nM under setting [1] and 34.5 nM under setting [2].

Take “UGUUUUCAUGUAGGAUAUGCUUGUCGUAGAUACGCAGAAGGACAUGAGGAUCACCCAUGUUAAUGCUACAGAUUUUAGUUUCUU”: the “apparent Kd” value reads like this: under setting [1], 19.5 nM; under setting [2], 102 nM.

For the sequence “GGGUACAGUGAGAAGGUCUGCGGAUUCCUUAACAUGAGGAUCACCCAUGUAGAAGGAUAUCACAGGUAAAGGUCGUCUAACGAU”, the “apparent Kd” value is, setting by setting: under setting [1], 5.49 nM; under setting [2], 6.82 nM.

As to “UCUUUAUAGAUCCAUUUUAACUACAUGAGGAUCACCCAUGUGCAGGAUAUCGAUUGUUUUACUUUCGAGAAGGGCAAAUUCAGC”, the “apparent Kd” value under setting [1] is 57.6 nM and the “apparent Kd” value under setting [2] was 131 nM.

For the sequence “GUAGCAUACCAAGGAUAUUUAGGACUUUGAUAGACAUGAGGAUCACCCAUGUGGCGUUAGUCACGGGAGAAGGUGGUAUGCUAC”, the “apparent Kd” value worked out at 63.5 nM under setting [3] and 16.9 nM under setting [4].

Consider “GGGUACAUCGGAGGAUAUCAUGUAAAUACAUGAGGAUCACCCAUGUCGAUGGAGACAUCGGAGAUUGAGAAGGCCGAUGUAUCG”, for which the “apparent Kd” value runs as follows: under setting [3], 157 nM; under setting [4], 9.09 nM.

“GGGACCAACACAGGAUAUGCUAUCCUUUGGGUAGCAGAAGGGUGAAACAUGAGGAUCACCCAUGUGGUUCCAGGGCGUGAGCCC”: the “apparent Kd” value by setting is: under setting [3], 1580 nM; under setting [4], 99.6 nM.

Regarding “CGAUGAGGAGUGAGGAUAUCGUGUUCGAAAGAACGUGAGAAGGCACAUGAGGAUCACCCAUGUGAAACUUGUCG”, the “apparent Kd” value under setting [1] was found to be 17.1 nM and the “apparent Kd” value under setting [2] came out at 23.9 nM.

For the sequence “UUGUUAUAUGUAGGAUAUGCAUAUUAUUAUUAUGCAGAAGGACAUGAGGAUCACCCAUGUAUAUUAUUAUUAUAUGUUAUAUAU”, the “apparent Kd” value reads like this: under setting [1], 23.8 nM; under setting [2], 29.8 nM.

With “ACUCUACAUGAGGAUCACCCAUGUUGAGCCCAUCAAGGAUAUGGGUCUUAAUCGCGGGUGCCAGAAGGUGAUGGUU”, the “apparent Kd” value runs as follows: under setting [3], 91 nM; under setting [4], 109 nM.

“AAAAAACAUGAGGAUCACCCAUGUGAGGAUAUGAUGCGAAUAAAGAAAGAAGAAAGCAUCAGAAGGCACAUAUG”: the “apparent Kd” value runs as follows: under setting [1], 86.6 nM; under setting [2], 254 nM.

For the sequence “UUCGUGCAGCUUAGCUGUACGCGUACAUGAGGAUCACCCAUGUAGGAUAUGGUAGGCAAAGCUUACUAGAAGGAUAUAGUGAUC”, the “apparent Kd” value was 129 nM under setting [1] and 144 nM under setting [2].

In the case of “UAAGUAUGUUGAGGAUAUUAUGUUUGGUGAGAUGACAUGAGGAUCACCCAUGUGUUAUCAGUUCUUAAGAAGGCAACAUACUUA”, the “apparent Kd” value runs as follows: under setting [3], 25.7 nM; under setting [4], 17.8 nM.

For “UUAAUAAAGUAAGGAUAUACAUGAGGAUCACUCGUAGAAGGUACUAUACAUGAGGAUCACCCAUGUUCCGGUCAGAAGACUGGA”, the “apparent Kd” value under setting [3] was 1100 nM and the “apparent Kd” value under setting [4] came out at 778 nM.

“GGGUACAUGGGAGGAUAUCAUGUAGAUACAUGAGGAUCACCCAUGUCGAUGGAGACAUCGGAGAUUGAGAAGGCCCAUGUACCG”: the “apparent Kd” value under setting [3] came to 696 nM and the “apparent Kd” value under setting [4] was found to be 36.1 nM.

Turning to “AAGCGAGGGACAGGAUAUGCGGCGGAACUCGCCGCAGAAGGGUCGACAUGAGGAUCACCCAUGUCCUUACGCUCCAAGUAGUGG”, the “apparent Kd” value by setting is: under setting [3], 131 nM; under setting [4], 425 nM.

Regarding “UCGAAGAAUGCAGGAUAUACAUGAGGAUCACCCAUGUCACGGUCGGCUUCUGUAGAAGGGCACUUACCCAGGUAAAUUGCUUGG”, the “apparent Kd” value is, setting by setting: under setting [1], 5.39 nM; under setting [2], 5.81 nM.

Consider “UGUGGGAGCAGAGGAUAUUACAUGAGGAUCACCCAUGUAUGAACCAAUAGCUGGAAACAGCAAUGUAAGAAGGCUGCUCCGACA”, for which the “apparent Kd” value by setting is: under setting [1], 13 nM; under setting [2], 165 nM.

For “GCACUUAAAAUUGAACCGUUUCGAACAUGAGGAUCACCCAUGUAGGAUAUGCUAAAAGUUGUGAUGCAGAAGGACAAUAAGUGC”, the “apparent Kd” value runs as follows: under setting [1], 6.82 nM; under setting [2], 6.67 nM.

Take “CAAAGUUGGUAAGGAUAUCCCACAUUAUUCUGACCCGUGCAAGCUACAUGAGGAUCACCCAUGUGGGAGAAGGUGCGUUAUAGA”: the “apparent Kd” value by setting is: under setting [1], 121 nM; under setting [2], 160 nM.

“GUGGUCAGACAUGAGGAUCACCCAUGUGGAAUAAAUAAGGACAAGGAUAUGGAAUAUAGGAUAUACCAGAAGGUGUGGUUGGUG”: the “apparent Kd” value is 70 nM under setting [3] and 86 nM under setting [4].

As to “GGCUCCGCUCGAGGAUAUAGCUGCAUGUAGUGUCCUGAGGCACAUGAGGAUCACCCAUGUGUAGGCUAGAAGGCGACGGAAGCU”, the “apparent Kd” value under setting [1] is 142 nM and the “apparent Kd” value under setting [2] was found to be 176 nM.

As for “AUAGUGCGCGAGAAGGACGUACCACAUGUUGAUCACCGAUAUAAGGAACGUAGGAUAUUGCACAUGAGGAUCACCCAUGUGGAU”, the “apparent Kd” value reads like this: under setting [3], 16.6 nM; under setting [4], 21.3 nM.

In the case of “UCGUGUUAUACAGGAUAUGUUUAGGUUUAUUCAUUCAGUUAUUAAUUUAUGACAGAAGGGUAUACAUGAGGAUCACCCAUGUCA”, the “apparent Kd” value under setting [1] came to 761 nM and the “apparent Kd” value under setting [2] stood at 306 nM.

On to “AUAUCUCAAUUAGAUCCAAUACGAACAUGAGGAUCACCCAUGUAGGAUAUGCUAGAAGUUGUGUUGCAGAAGGACAUAUACCUU”, for which the “apparent Kd” value is 41.4 nM under setting [1] and 38.6 nM under setting [2].

Take “UUUGUGUGAGGAUAUUAAUUGCAAGCGAAUAGGCUUGUGAUUGAGAAGGCACAUGAGGAUCACCCAUGUUCCUU”: the “apparent Kd” value was determined as 18.1 nM under setting [1] and 151 nM under setting [2].

For “GCGUUGUACGAGAAGGCCAAUACAUGAGGAUCACCCAUGUUAAGUUGUUUUGGAGGAUAUCGAUCACUUACAAUAAUGCAACGC”, the “apparent Kd” value runs as follows: under setting [1], 7.23 nM; under setting [2], 6.31 nM.

In the case of “GGAUGAUAAAUAGGAUAUUAAUUGUAAUUAGGUUAAGAAGGAUUAAUGAUUUAAACGACCAGUUACAUGAGGAUCACCCAUGUU”, the “apparent Kd” value under setting [3] turned out to be 177 nM and the “apparent Kd” value under setting [4] was found to be 161 nM.

“GGUGGACAUGAGGAUCACCCAUGUGAGGAUAUCGGCCGGUUCGUGGUGGCUGGCGUCUCGAGAAGGCGCAUAGU”: the “apparent Kd” value was found to be 35 nM under setting [1] and 45.7 nM under setting [2].

Turning to “GAUUGACAUGAGGAUCACCCAUGUGAGGAUAUCGGCCGGACCUUGUUAGCUUCCACCGCGAGAAGGCACAUCGG”, the “apparent Kd” value is, setting by setting: under setting [1], 19.7 nM; under setting [2], 21.3 nM.
